Compound activity (PubChem)
Only some compounds are listed: those with a hit (about 1.4% of all), similar ones and a draw of the others.
core dimer inh: inhibitors of HCV core protein dimerization, primary screen, biochemical, TR-FRET, high-throughput; TR-FRET GST/Flag-core106 dimerization, 1536-well; inhibition, % at 5 µM; 300,000 tested, 0.33% active; AID 1899, 2009;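 active means inhibition above the mean of all tested compounds plus 3 SD, set per screening campaign, cut at about 45% in these data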
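Assay system: tagged HCV core106 pair (GST and Flag); medium: KF-containing HEPES buffer, pH 7.45, DTT, CHAPS, BSA; also added: Eu donor and XL665 acceptor anti-tag antibodies; dosing: 5 µM single dose; timing: compound-protein-antibody incubation 4 h at 22.5 °C; signal: TR-FRET 671 and 617 nm emission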
EBNA-1 inh: EBNA-1 DNA-binding inhibitors, primary screen, biochemical, fluorescence polarization | inhibition, % at 14.8 µM | 300,000 tested, 0.34% active; in the data active means inhibition above about 28%
NS3 helicase inh: inhibitors of HCV NS3 helicase, primary screen, biochemical, Cy5 molecular beacon fluorescence. Hepatitis C virus NS3 helicase. 290,000 tested, 0.56% active. inhibition, % at 10.9 µM. AID 1800, 2009. NS3 helicase DNA unwinding;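 active means inhibition above the mean of all tested compounds plus 3 SD, set per campaign, cut at about 35% in these data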;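 further: 0% = DMSO wells and 100% = thioflavine S control wells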
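Measured by: Cy5 fluorescence, 0 and 60 min reads / Assay system: NS3 helicase fragment of HCV / Control set: low DMSO, high thioflavine S at 110 µM / Times: 1 h reaction at 25 °C, ATP-initiated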
ZTA DNA inh: counter-screen for EBNA-1 inhibitors: inhibitors of Epstein-Barr virus ZTA | ZTA-DNA binding, fluorescence polarization | 320,000 tested, 0.15% active | AID 2234 | inhibition, % at 11 µM | P03206; in the data active means inhibition above about 33%
Target sequence (P03206 whole entry, looked up): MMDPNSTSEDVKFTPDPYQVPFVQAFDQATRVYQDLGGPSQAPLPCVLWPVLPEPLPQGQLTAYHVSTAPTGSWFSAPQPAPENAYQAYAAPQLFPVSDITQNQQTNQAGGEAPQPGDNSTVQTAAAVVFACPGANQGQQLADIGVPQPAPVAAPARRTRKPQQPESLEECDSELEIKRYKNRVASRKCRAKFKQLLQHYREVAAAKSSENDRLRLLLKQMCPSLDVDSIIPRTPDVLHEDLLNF
SUMO HTRF inh: inhibitors of in vitro SUMOylation cascade, primary screen, biochemical, HTRF, uHTS. SUMO-conjugating enzyme UBC9 (Homo sapiens), P63279. HTRF SUMOylation assay, SAE1/SAE2 + UBC9. inhibition, % at 35 µM. 290,000 tested, 0.36% active. AID 2006, 2009; in the data active means inhibition above about 50%, passing the limit was not always enough
Target sequence (P63279 whole entry, looked up): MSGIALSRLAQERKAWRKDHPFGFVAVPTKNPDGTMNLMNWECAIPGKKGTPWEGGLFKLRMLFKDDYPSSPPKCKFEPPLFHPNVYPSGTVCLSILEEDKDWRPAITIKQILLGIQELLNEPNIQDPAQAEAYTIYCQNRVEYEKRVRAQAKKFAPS
NS3 helicase cf: HCV NS3 helicase inhibitors, retest, confirmation, biochemical, Cy5 molecular beacon fluorescence, triplicate. shares compounds with NS3 helicase inh. NS3 helicase DNA unwinding. inhibition, % at 10.9 µM. 1,600 tested, 31% active;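 active means inhibition above the mean of all tested compounds plus 3 SD, cutoff set per campaign, cut at about 36% in these data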
DNA FID counter: compounds displacing fluorescent DNA intercalator, artefact control for HCV NS3 helicase inhibitor project, biochemical, FID fluorescence, triplicate | shares compounds with NS3 helicase inh | DNA fluorescent intercalator displacement | inhibition, % at 7.9 µM | 1,600 tested, 4% active | AID 1945, 2009; in the data active means inhibition above about 37%;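 further: 0% = vehicle and 100% = reference compound; higher means more displacement of ethidium bromide from the DNA hairpin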
DNA FID DR: compounds displacing fluorescent intercalator from DNA, dose response, counter-screen for HCV NS3 helicase inhibitor project, biochemical, fluorescence | shares compounds with NS3 helicase inh | fluorescent intercalator displacement from DNA | IC50, µM | 120 tested, under 10 active | AID 2172, 2009; call rule not given here
The depositor's hits bear a star; nt = not tested or not shown.

SMILES	core dimer inh	EBNA-1 inh	NS3 helicase inh	ZTA DNA inh	SUMO HTRF inh	NS3 helicase cf	DNA FID counter	others
N#Cc1c(-c2ccccc2)cc(-c2cccs2)nc1SCC(=O)O	-12.5	-0.7	39.1*	-3.8	-1.8	67.7*	-12.2
CCCc1cc(=O)oc2cc(C)cc(OC(C)C(=O)NCC3CCC(C(=O)O)CC3)c12 (stereo not drawn)	-5.1	-5.9	38.2*	3.5	40.3	-18.7	-12.4
COc1cc(/C=C2/SC(=S)NC2=O)ccc1OS(=O)(=O)c1ccc(C)cc1	23.1	11.8	52.9*	6.2	42.3	58.8*	31.4
Cc1nnc(SCC2=C(C(=O)O)N3C(=O)C(NC(=O)c4cc(F)c(F)cc4Cl)C3SC2)s1 (stereo not drawn)	0.8	2.6	36.2*	-7.1	-5.3	11.4	-23.3
CS(=O)(=O)Nc1ccccc1C(=O)OCC(=O)N1CCC(c2ccccc2)=N1	nt	nt	nt	-2.3	nt	nt	nt
COc1ccc(/C=N/NC(=O)c2cccc(Br)c2)cc1Cn1cc(Cl)cn1	27.0	4.3	3.7	3.2	26.8	nt	nt
CC(C)CN(C(=O)COc1ccc(Br)cc1C=O)C1CCS(=O)(=O)C1 (stereo not drawn)	-0.4	-1.5	nt	-17.7	nt	nt	nt
O=C(NC(=S)NNC(=O)c1ccccc1O)c1ccc([N+](=O)[O-])cc1	-1.1	5.8	36.2*	-8.2	-11.9	-12.5	16.9
Cc1ccc(S(=O)(=O)N(C)C)cc1NC(=O)COC(=O)/C=C/c1ccc2ccccc2n1	3.8	-8.1	nt	7.0	nt	nt	nt
CCN1C/C(=C/c2ccc(N3CCOCC3)cc2)C(=O)/C(=C/c2ccc(N3CCOCC3)cc2)C1	5.7	4.7	51.3*	8.8	-6.9	-5.8	12.9
Cc1ccc2[nH]c(C(=O)NCCN3CCCC3)cc2c1	-5.1	-6.1	-30.0	-1.3	17.5	nt	nt
O=C(CCc1cn2ccccc2n1)NC1CCCc2c1cnn2-c1ccccc1F (stereo not drawn)	1.5	-9.9	-0.1	-1.9	nt	nt	nt
CSc1sccc1/C=C(/C#N)C(=O)c1ccco1	-1.1	-11.8	37.8*	-20.9	10.0	-37.4	9.7
COc1cc(OC)c(OC)cc1CCC(C)NC(=O)Cc1ccccc1 (stereo not drawn)	-16.7	-4.5	-1.5	-12.7	-4.6	nt	nt
Cc1ccccc1NS(=O)(=O)c1ccc(C(=O)NCC(c2ccco2)N2CCCCC2)cc1 (stereo not drawn)	-0.7	-10.9	nt	6.9	nt	nt	nt
COc1ccc(-c2cc(C(=O)NCc3cccs3)no2)cc1	3.4	2.4	18.1	9.0	9.1	nt	nt
Cc1c(N=C2N=C(NC(=O)c3cccs3)c3ccccc32)c(=O)n(-c2ccccc2)n1C	10.0	-4.4	7.0	1.2	8.1	nt	nt
CN(C)c1ccc(NC(=O)c2sc(SCC(=O)Nc3nccs3)nc2N)cc1	-18.5	5.0	-8.8	-26.2	-16.2	nt	nt
Cc1cccc(NC(=O)/C=C/c2cccs2)n1	-5.3	-1.7	67.1*	-1.4	5.3	-12.8	16.3
COc1ccccc1NC(=O)CSc1ccc(-c2ccco2)nn1	17.2	9.0	24.2	-2.2	15.0	nt	nt
CCOc1cccc(=O)c2c(C)n(CC(=O)c3ccccc3)c(C)c12	36.7	4.4	27.1	6.3	19.1	nt	nt
COc1ccc(-c2nnn(CC(=O)N(Cc3ccco3)C(C(=O)NCC3CCCO3)c3ccco3)n2)cc1 (stereo not drawn)	6.0	2.4	45.3*	1.8	14.9	-9.0	-32.3
CCC(=O)N/N=C/c1ccc(-c2ccc([N+](=O)[O-])cc2)o1	2.0	1.9	-1.5	18.8	28.8	nt	nt
CSc1ccc(NC(=O)NCc2ccccc2)cc1	-5.4	3.3	4.9	6.6	8.7	nt	nt
